From ChEMBL document CHEMBL2169737, “Catechol pyrazolinones as trypanocidals: fragment-based design, synthesis, and pharmacological evaluation of nanomolar inhibitors of trypanosomal phosphodiesterase B1” (J Med Chem, 2012)
Blank lines part the entries; values can stand above or below the compound they belong to. Calls of active or inactive are those of the source. The rule behind the calls is not given here.

Legend:
[1] = target: T1, Class 1 phosphodiesterase PDEB1 (Trypanosoma brucei, UniProt Q8WQX9); assay: Inhibition of Trypanosoma brucei recombinant TbrPDEB1 expressed in Sf21 insect cells assessed as reduction of [3H]-cAMP hydrolysis by scintillation proximity assay
T1 sequence (Q8WQX9 whole entry): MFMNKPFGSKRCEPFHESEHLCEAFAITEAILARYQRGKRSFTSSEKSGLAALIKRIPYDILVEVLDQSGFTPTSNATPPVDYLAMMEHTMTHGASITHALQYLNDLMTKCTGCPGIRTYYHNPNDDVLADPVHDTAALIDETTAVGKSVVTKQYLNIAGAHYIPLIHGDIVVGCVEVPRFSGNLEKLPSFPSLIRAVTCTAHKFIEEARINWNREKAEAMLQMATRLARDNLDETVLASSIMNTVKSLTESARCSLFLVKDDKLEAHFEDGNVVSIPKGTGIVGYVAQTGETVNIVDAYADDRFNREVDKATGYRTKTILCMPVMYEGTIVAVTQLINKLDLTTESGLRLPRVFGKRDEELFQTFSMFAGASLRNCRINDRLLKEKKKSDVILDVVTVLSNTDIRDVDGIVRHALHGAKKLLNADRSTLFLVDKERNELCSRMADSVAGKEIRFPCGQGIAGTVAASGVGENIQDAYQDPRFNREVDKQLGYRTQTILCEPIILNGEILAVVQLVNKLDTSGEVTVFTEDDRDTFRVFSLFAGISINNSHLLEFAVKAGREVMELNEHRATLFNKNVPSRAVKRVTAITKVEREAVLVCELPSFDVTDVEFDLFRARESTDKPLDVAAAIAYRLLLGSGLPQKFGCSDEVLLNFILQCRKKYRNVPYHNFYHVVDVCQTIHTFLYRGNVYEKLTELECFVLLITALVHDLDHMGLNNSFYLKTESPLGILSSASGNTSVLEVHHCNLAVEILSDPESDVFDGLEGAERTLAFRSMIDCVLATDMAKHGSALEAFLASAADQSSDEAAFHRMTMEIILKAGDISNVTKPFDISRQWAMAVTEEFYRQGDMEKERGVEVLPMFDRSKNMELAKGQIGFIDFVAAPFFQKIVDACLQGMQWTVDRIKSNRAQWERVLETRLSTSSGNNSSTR
In short: (§1)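 Full-length PDEs used as supernatants of sonicated overexpressing cells: Sf21 for TbrPDEB1 and hPDE4A1/4B1/4C1/4D3, yeast for TbrPDEB2. Inhibition of ³H-cAMP hydrolysis measured by scintillation proximity assay with 0.5 μM cAMP substrate, in at least duplicates. Enzyme adjusted for <20% substrate consumption; blanks used denatured protein. IC50 obtained by nonlinear regression of dose-response curves.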

[2] = tested on: Trypanosoma brucei brucei; assay: Induction of morphological changes in wild type blood form of Trypanosoma brucei brucei assessed as multiple nuclei and kinetoplasts formation after 12 hrs by microscopic analysis; assay type: functional, organism-based
In short: (§2)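 Bloodstream T. b. brucei trypomastigotes at 1x10^6/mL incubated 12 h with 1, 5 or 10 μM compound or vehicle. Cells washed in saline, spread on slides, fixed 15 min in 2% formaldehyde, stained 30 min with Syto-9 (250 nM) and Nile Red. More than 300 cells per sample scored manually by microscopy as 1N1K, 1N2K, 2N1K or >2N2K.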

[3] = tested on: Trypanosoma brucei brucei; assay: Antitrypanosomal activity against wild type blood form of Trypanosoma brucei brucei assessed as parasite lysis at 10 uM after 48 hrs; assay type: functional, organism-based
[4] = tested on: Trypanosoma brucei brucei; assay: Induction of morphological changes in wild type blood form of Trypanosoma brucei brucei assessed as multiple nuclei and kinetoplasts formation at 10 uM after 12 hrs by microscopic analysis; assay type: functional, organism-based; in short: as §2
[5] = tested on: Trypanosoma brucei; assay: Increase in intracellular cAMP level in Trypanosoma brucei 427 expressing cAMP-FRET sensor by FRET assay; assay type: functional, organism-based
In short: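 Procyclic T. brucei 427 stably expressing an EPAC1-based cAMP FRET sensor (EP procyclin locus, neomycin selection), grown in SDM79 with 5% FCS. Log-phase cells washed in HBSS and used at 5-6 x 10^7/mL. Drug dilutions in DMSO (1 µL/well) mixed with HBSS, then cell suspension added at 27 °C.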

[6] = tested on: Trypanosoma brucei rhodesiense; assay: Antitrypanosomal activity against trypomastigotes of Trypanosoma brucei rhodesiense STIB-900 after 72 hrs by fluorescence assay; conditions: STIB-900, 72 h
[7] = tested on: Trypanosoma cruzi; assay: Antitrypanosomal activity against trypomastigotes of Trypanosoma cruzi after 72 hrs by fluorescence assay
[8] = Inhibition of Trypanosoma brucei recombinant TbrPDEB2 expressed in yeast assessed as reduction of [3H]-cAMP hydrolysis by scintillation proximity assay; in short: as §1
[9] = tested on: Trypanosoma brucei brucei; assay: microbe, parasite or virus in culture; conditions: Squib-427, 72 h
[10] = tested on: Trypanosoma brucei brucei; assay: Antitrypanosomal activity against Trypanosoma brucei brucei; assay type: functional, organism-based
In short: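 Bloodstream trypomastigotes (T. b. brucei Squib-427, suramin-sensitive, or T. b. rhodesiense STIB-900) grown at 37 °C, 5% CO2 in Hirumi-9 with 10% FCS. 1.5×10^4 parasites/well added to 2- or 4-fold serially diluted compounds (DMSO stock, water intermediate dilution, final DMSO <1%). After 72 h, resazurin added for 24 h at 37 °C. Fluorescence read at ex 530/em 590 nm.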

[11] = Cytotoxicity against human MRC5 cells after 72 hrs by resazurin assay; assay type: cell-based

Structure (SMILES): COc1ccc(C2=NN(C(C)C)C(=O)C2(C)C)cc1Cl
IC50 [1]: > 10 µM

Structure (SMILES): COc1ccc(C2=NN(C3CCCCCC3)C(=O)C2(C)C)cc1OCCCCOc1ccc(-c2nn[nH]n2)cc1
Activity [2]: Dose-dependent effect
inhibition [3]: Active
Activity [4]: Active
Activity [5]: Dose-dependent effect
IC50 [6]: 0.06 µM
IC50 [7]: 7.6 µM
IC50 [8]: 0.072 µM
IC50 [9]: 0.52 µM

Structure (SMILES): COc1ccc(C2=NN(C(C)C)C(=O)C2(C)C)cc1OCCCCOc1ccc(C#N)cc1
IC50 [1]: 5 µM

Structure (SMILES): COc1ccc(C2=NN(C(C)C)C(=O)C2(C)C)cc1Br
IC50 [1]: > 10 µM

Structure (SMILES): COc1ccc(C2=NN(C3CCCCCC3)C(=O)C3CC=CCC23)cc1OCCCCOc1ccc(-c2nn[nH]n2)cc1 (centres undefined)
IC50 [10]: 0.08 µM

Structure (SMILES): COc1ccc(C2CNC(=O)C2)cc1OC1CCCC1 (centres undefined) [ROLIPRAM]
IC50 [1]: > 100 µM

Structure (SMILES): COc1ccc(C2=NNC(=O)C2(C)C)cc1Br
CC50 at 72 h [11]: > 64 µM
IC50 [1]: > 10 µM
IC50 [9]: > 64 µM

Structure (SMILES): COc1ccc(C2=NNC(=O)C2(C)C)cc1OC1CCCC1
IC50 [1]: 12 µM

Structure (SMILES): COc1ccc(C2=NN(C(C)C)C(=O)C2(C)C)cc1OCc1ccccn1
IC50 [1]: 2.5 µM

Structure (SMILES): COc1ccc(C2=NN(C(C)C)C(=O)C2(C)C)cc1O
IC50 [1]: > 10 µM

Continued by falling IC50 [1], values first:

IC50 [1]: 2 µM
IC50 [9]: 32 µM
Structure (SMILES): COc1ccc(COc2cc(C3=NN(C(C)C)C(=O)C3(C)C)ccc2OC)cc1
CC50 at 72 h [11]: > 64 µM

IC50 [1]: 0.83 µM
Structure (SMILES): COc1ccc(CCOc2cc(C3=NN(C(C)C)C(=O)C3(C)C)ccc2OC)cc1

IC50 [1]: 0.63 µM
Structure (SMILES): COc1ccc(CCOc2cc(C3=NN(C4CCCCCC4)C(=O)C3(C)C)ccc2OC)cc1

IC50 [1]: 0.5 µM
IC50 [9]: 6.3 µM
Structure (SMILES): COc1ccc(C2=NN(C3CCCCCC3)C(=O)C2(C)C)cc1OCc1ccccc1
CC50 at 72 h [11]: > 64 µM

IC50 [1]: 0.41 µM
Structure (SMILES): COc1ccc(C2=NN(C3CCCCCC3)C(=O)C2(C)C)cc1OC1CCCC1

IC50 [1]: 0.25 µM
Structure (SMILES): COc1ccc(C2=NN(C3CCCCCC3)C(=O)C2(C)C)cc1OCc1cccc2ccccc12
